T cruzi repl = blocks replication of Trypanosoma cruzi. T. cruzi beta-gal in NIH3T3, luminescence, 90 h. inhibition, % (concentration not given with the values). 300,000 tested, 1.4% active. AID 1885;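 active = mean inhibition across valid replicates above about 55%, limit read from the data; inconclusive = mean below that limit but half or more replicates reach it; inactive = mean below it, under half of replicates reach it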;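 note: signal also drops with host cell toxicity which is not excluded here; higher percent means less beta-gal luminescence so fewer parasites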
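Material: NIH/3T3 host cells with β-galactosidase reporter T. cruzi; Input: 5,000 host fibroblasts per well; Medium: DMEM, 2% fetal bovine serum; Compound: 50 nL DMSO compound solution per well; Schedule: 3 h host attachment, then at least 90 h co-culture; Detection: luminescent β-galactosidase signal after 60 min lysis.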
Beta cell apopt = blocks beta cell apoptosis; INS-1E cytokine-induced death, ATP luminescence, 48 h; percent of positive-control rescue, neutral wells zero; protection from apoptosis, % (concentration not given with the values); 300,000 tested, 0.8% active;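 active = Every replicate reaches about 75%, or at least half do and their mean reaches it too, limit read from the data; inconclusive = At least half of replicates reach the limit but their mean does not; inactive = Under half of replicates reach the limit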;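 note: higher means more ATP so stronger rescue from cytokine killing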
Bfl-1 A1 inh = inhibitors of the anti-apoptotic protein A1, read as caspase activation; 330,000 tested, 0.066% active; MEF A1-2A-BIM cells, Caspase-Glo 3/7 luminescence, 3 h; percent of clofoctol response, vehicle zero; caspase activation, % (test concentration not listed);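 active = over half of replicate activation scores above 10%, or exactly half above 10 with the replicate mean above 10; inconclusive = replicate mean below 10 yet half the replicates above 10; inactive = over half of replicates below 10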
KLF5 inhibitor = inhibitors of KLF5 expression; DLD-1 KLF5 promoter-luciferase reporter, luminescence; inhibition, % at 5 µM; 290,000 tested, 0.23% active; AID 1700;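 active = inhibition above a per-plate limit of that plate's mean compound inhibition plus 3 SD, cut at about 60% in these data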;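 note: higher means less KLF5 promoter-driven luciferase light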
HIF activator = HIF pathway transcriptional activation | U2OS HRE-luciferase reporter, luminescence; normalized: DMSO 0%, desferrioxamine 100% | activation, % at 7.5 µM (by protocol) | 300,000 tested, 0.32% active;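 active = mean activation of at least 10% of the iron chelator positive control signal, with at least half of replicates also reaching 10%; inconclusive = mean and replicate majority disagree about reaching 10%; inactive = mean and most replicates under 10%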
Large screens that a line does not name were inactive. Shown are actives, neighbours in structure and some others; about 2.3% of the full set was active somewhere.

CCOc1ccc2c(c1)C(=NNC(=O)c1ccncc1)c1cc(OCC)ccc1-2	T cruzi repl 60
Cc1ccc(CC(=O)N2CCN(C(=O)C3CCCO3)CC2)cc1 (stereo unspecified)	none
CN(CC(=O)NCc1ccc(F)cc1)Cc1ccc(Br)cc1	none
O=C(CN1CCN(C(=O)C2CCCO2)CC1)Nc1ccc(F)cc1 (stereo unspecified)	none (no result: Beta cell apopt)
Cc1cc(C)n(-c2nc(NCC(C)O)c3c4c(sc3n2)CCCC4)n1 (stereo unspecified)	none
Cc1ccc(NC(=O)c2cc([N+](=O)[O-])ccc2NCc2cccnc2)cc1Cl	T cruzi repl 57
COc1ccc(C(=O)CCN2CCN(c3ccccc3F)CC2)cc1	T cruzi repl 63
COc1ccc(/C=N/NC(=O)c2ccoc2C)cc1OC	none
Cc1ccc(NCc2ccc(O)c3ncccc23)cc1	none
COC(=O)c1ccc(COc2ccc(CNCc3ccc(Cl)cc3)cc2)cc1	none
Cc1cc(C)c(S(=O)(=O)Nc2ncn[nH]2)cc1C	T cruzi repl inconclusive
COc1ccc(CC2(CO)CCN(S(=O)(=O)c3sccc3C)CC2)cc1	none
CN1CCN(S(=O)(=O)c2cccc(C(=O)Nc3ccc(Br)cc3Br)c2)CC1	none
CC(=O)C1CCCN(C(=O)c2ccc3oc(CCc4ccccc4)nc3c2)C1 (stereo unspecified)	none
CCN1CCN(CC(=O)Nc2c(OC)cccc2OC)CC1	none
COc1ccccc1N1CCN(Cc2c[nH]c3ccccc23)CC1	T cruzi repl 57.6 (no result: Beta cell apopt)
CCOc1ncccc1C(=O)N1CCN(C(=O)c2ccccc2)CC1	none
Cc1ccnc(NC(=O)c2cccc(S(=O)(=O)N3CCN(c4ccc(F)cc4)CC3)c2)c1	none (no result: KLF5 inhibitor)
CC1Sc2ccc(S(=O)(=O)N3CCC(C(=O)Nc4ccc(Cl)cc4)CC3)cc2NC1=O (stereo unspecified)	Beta cell apopt 113
CN1CCN(c2oc(COc3ccc(-c4ccccc4)cc3)nc2C#N)CC1	T cruzi repl 76.7
O=C(Nc1nnc(CC2=CCCCC2)s1)c1cccs1	none
CSC(SC)=C(C#N)C(=O)c1ccccc1	Bfl-1 A1 inh 6.7
COc1cccc(CC2(CO)CCCN(Cc3ccc(-c4ccco4)cc3)C2)c1 (stereo unspecified)	T cruzi repl 58
CC(C)Cc1ccc(CN2CCCC(NC(=O)c3cnc4ccccn4c3=O)C2)cc1 (stereo unspecified)	T cruzi repl 55
O=C(/C=C/c1ccc([N+](=O)[O-])cc1)Oc1ccc(/C=N/NC(=O)c2ccncc2)cc1	T cruzi repl 55
Cc1nn(Cc2ccc(C(=O)Nc3ccc(C(=O)OC(C)C)cc3)o2)c(C)c1Cl	T cruzi repl 55
O=[S@]1Oc2ccccc2-c2ccccc21	none (no result: KLF5 inhibitor)
Clc1cccc(CN2CCc3c([nH]c4ccccc34)C2)c1	T cruzi repl 59
COc1ccc2nc(N(Cc3ccccc3)C(=O)CCNC(C)=O)sc2c1	none
COc1ccc(/C=C/C(=O)OCc2cccc([N+](=O)[O-])c2)cc1	none
CCOc1ccccc1N1CCN(Cc2cccc(OC)c2OC)CC1	none
Cc1cc(Cl)ccc1OCCCC(=O)NC1CCN(C)CC1	T cruzi repl 71
COC(=O)c1c(NC(=O)COc2ccc(Cl)cc2)sc2c1CC(C)(C)NC2(C)C	T cruzi repl 65, Beta cell apopt 102
COc1cc(NC(=O)CCc2nnc3ccc(N4CCC5(CC4)OCCO5)nn23)cc(OC)c1	none
CSCCC(=O)N(C)CC1CCCN(CCc2cccc(C(F)(F)F)c2)C1 (stereo unspecified)	T cruzi repl 55 (no result: Beta cell apopt)
CCOC(=O)C1CCCN(C(=O)c2cccc(S(=O)(=O)N(Cc3ccccc3)c3ccccc3OC)c2)C1 (stereo unspecified)	T cruzi repl 56 (no result: KLF5 inhibitor)
Cc1ccc(-c2c[n+](Cc3ccc(Cl)cc3)c3n2CCC3)cc1	T cruzi repl 61.3, Beta cell apopt 108.6
COc1cc(/C=N/NC(=O)c2cc(C3CC3)[nH]n2)cc(OC)c1OC	none
c1ccc(Oc2cccc(CN3CCCCC3)c2)cc1	none
Cc1cc(Cl)c(OCCCN(C)C)c(Br)c1	none
